In brackets after ≈: the same amount, converted by molar mass.
What was measured:
[1] = system: Madin-Darby canine kidney (MDCK) cells with canine MDR1 knocked out; assay: MDCK permeability assay; type: in vitro ADME; conditions: apical to basolateral direction
Procedure, shortened: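 MDCK cells with endogenous canine MDR1 knocked out. Transport of the test compound was measured in the apical-to-basolateral direction. Permeability was reported in 10^-6 cm/s. Data were accepted only when compound recovery was 70%-130%.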

[2] = Kinetic solubility; type: physicochemical; conditions: PBS buffer, pH 7.4, aqueous buffer, kinetic from dmso stock

Compound | permeability (passive diffusion rate), level in words [1] | solubility kinetic at 24 h [2]
CC(=O)N1CC(C(=O)Nc2ccc(C3CCCCC3)cc2)C1 [1i] | high | –
O=C(Cn1ccnc1)Nc1ccc(C2CCCCC2)cc1 [1c] | high | –

Results, then the compound that gave them:

permeability (passive diffusion rate), level in words [1] | solubility kinetic at 24 h [2] | Compound
highly permeable | – | CN(Cc1cccnc1)C(=O)c1ccc([C@H]2[C@@H](F)[C@@H](F)C[C@@H](F)[C@H]2F)cc1 [J-2c']
highly permeable | – | CN(Cc1cccnc1)C(=O)c1ccc(C2CCCCC2)cc1 [2c']
– | 136 µM (≈ 46.4 µg/mL) | O=C(Nc1ccc([C@H]2[C@@H](F)[C@@H](F)C[C@@H](F)[C@H]2F)cc1)c1cn[nH]c1 [J-1b]
